Screening data from PubChem BioAssay.
F508del corr: CFTR F508del correction in bronchial cells; CFBE cells, YFP halide quenching; stimulated with forskolin plus potentiator P3; % fluorescence drop versus neutral controls; activity (quench increase), % at 7.58 µM; 350,000 compounds, 0.36% hits;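 active = mean added fluorescence quench of at least 8% versus neutral control, with both replicates also reaching 8%; inconclusive = only one of the mean or replicate conditions met; inactive = mean below 8% and not both replicates reaching 8%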;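 note: cells transiently co-express mutant CFTR-F508del with the halide-sensitive YFP; corrector assay measuring rescue of mutant channel to the surface after 24 h compound exposure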
S100A4 MyoIIA: inhibitors of human S100A4 binding to myosin IIA peptide; P26447; S100A4/TAMRA-MyoIIA peptide fluorescence polarization; inhibition, % at 10.7 µM; 360,000 compounds, 0.14% hits; AID 652163;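 active = mean inhibition of at least 70% across replicates, with every replicate also reaching that level; inconclusive = mean inhibition reaches 70% but some replicates fall short; inactive = mean inhibition below 70%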
Target sequence (P26447 whole entry, looked up): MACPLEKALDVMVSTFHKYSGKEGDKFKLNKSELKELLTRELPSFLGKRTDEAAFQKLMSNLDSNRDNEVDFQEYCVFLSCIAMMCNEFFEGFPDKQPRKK
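Test system: S100A4 monomer protein; Medium: HEPES pH 7.2 with CaCl2, KCl, NaCl, DTT, Triton; Probe or stimulus: TAMRA-labelled myosin IIA heavy-chain peptide probe, 5 nM; Doses: one dose per compound; Times: polarization read 5 min after assay mix addition, stable 5–60 min; Benchmarks: neutral control DMSO, positive control TFP.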
FGF22 binding: binders of recombinant human FGF22 by thermal shift; Q9HCT0; activity (Tm shift, normalised), % at 9.99 µM; SYPRO orange fluorescence; percent of sucrose octasulfate shift, DMSO zero; 340,000 compounds, 1.5% hits;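 active = mean Tm shift, scaled 0 neutral to 100 positive control, at about 1.3% or above, every replicate too, limit read from the data; inconclusive = no clear call, values can overlap the other calls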
Target sequence (Q9HCT0 whole entry, looked up): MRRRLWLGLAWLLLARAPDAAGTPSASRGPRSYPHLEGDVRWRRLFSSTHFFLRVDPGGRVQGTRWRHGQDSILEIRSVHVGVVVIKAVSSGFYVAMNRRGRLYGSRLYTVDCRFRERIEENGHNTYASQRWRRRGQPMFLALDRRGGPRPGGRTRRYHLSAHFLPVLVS
HIV Env fusion: inhibitors of HIV Env-mediated cell fusion; 360,000 compounds, 1.1% hits; inhibition, % at 12.3 µM; HeLa-JRFL Env/CEM21 cell fusion, luciferase;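 active = mean replicate inhibition score of at least 50 and every replicate individually at or above 50; inconclusive = only one of the two criteria met; inactive = mean below 50 and not all replicates reaching 50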;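 note: 0% = plate neutral controls and 100% = maraviroc near 300 nM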
E-sel inducer: induces E-selectin expression in human endothelial cells; P16581; HUVEC E-selectin immunofluorescence imaging; normalized: neutral wells 0, TNF-alpha wells 100; activation, % at 7.58 µM; 260,000 compounds, 0.37% hits; AID 686992;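 active = mean E-selectin-positive cell signal at least 10% of the positive control, reached in at least 60% of replicates, without over 20% cell loss; inconclusive = no rule given, readout overlaps actives, possibly toxicity-flagged; inactive = the rest, including those meeting only one limit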
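Test system – human umbilical vein endothelial cells (HUVEC), E-selectin induction · Input – 3,000 HUVEC seeded per well · Buffer or medium – EGM-2, gelatin · Compound dosing – single-point compound dose · Detection – immunofluorescence imaging · Measure – percent E-selectin-positive cells · Controls – TNF-alpha high, DMSO low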
Numbers without * were called inactive; ! = not confirmed by another sample; [ ] = dose if it differs, or a comment. An excerpt weighted towards active compounds, which were near 2.7% of everything screened.

Results for COc1ccccc1CNC(=O)C1CCCN1S(=O)(=O)c1cccc2cccnc12 (configuration not stated) ?
F508del corr: -4.4; S100A4 MyoIIA: -0.3; FGF22 binding: 0.0; HIV Env fusion: 57.0*

How did C[C@H]1CN([C@@H](C)CO)C(=O)Cc2cc(NC(=O)Nc3cccc4ccccc34)ccc2O[C@@H]1CN(C)Cc1ccccc1 do in these assays?
F508del corr: -0.6; S100A4 MyoIIA: -14.3; FGF22 binding: -0.9; HIV Env fusion: -1.4[16.7 µM]; E-sel inducer: -0.1

What do the screens show for `CC1CN(c2nc3ccccc3nc2C(C#N)C(=O)OC2CCCCC2)CC(C)O1` (configuration not stated)?
HIV Env fusion: 58.8*

What do the screens show for `Cc1ccc(C(C)(C)C)cc1S(=O)(=O)N1CC(=O)Nc2ccccc21`?
F508del corr: 0.2; S100A4 MyoIIA: -2.3; FGF22 binding: -0.2; HIV Env fusion: 8.4

Results for C/C(=N\N1CCN(C)CC1)c1ccc(OC(F)F)cc1 ?
F508del corr: -1.9; S100A4 MyoIIA: 0.6; FGF22 binding: 42.9*; HIV Env fusion: 7.3

Results for O=C(C[C@H]1CC[C@H](NC(=O)CCN2CCCCC2)[C@H](CO)O1)Nc1nccs1 ?
F508del corr: -0.2; HIV Env fusion: 10.0[16.7 µM]; E-sel inducer: -0.2

Results for C[C@@H]1CN([C@@H](C)CO)C(=O)c2cc(N(C)C)ccc2O[C@@H](C)CCCCO[C@@H]1CN(C)C(=O)Nc1ccc(F)cc1 ?
F508del corr: 0.3; S100A4 MyoIIA: -2.9; FGF22 binding: -1.1; HIV Env fusion: -9.6[16.7 µM]; E-sel inducer: 0.0

What do the screens show for `C[C@@H]1CN([C@@H](C)CO)C(=O)c2cc(NC(=O)Nc3ccc4c(c3)OCO4)ccc2O[C@H]1CN(C)Cc1ccc(-c2ccccc2)cc1`?
F508del corr: 0.8; S100A4 MyoIIA: -2.2; FGF22 binding: 0.0; HIV Env fusion: 16.4[16.7 µM]; E-sel inducer: 59.7*

What do the screens show for `C[C@@H]1CN([C@@H](C)CO)C(=O)Cc2cc(NC(=O)NC3CCCCC3)ccc2O[C@H]1CN(C)C`?
F508del corr: -0.2; S100A4 MyoIIA: 4.9; FGF22 binding: -0.2; E-sel inducer: 3.0

How did CO[C@H]1CN(C)C(=O)c2ccc(NC(=O)Nc3cccc(F)c3)cc2OC[C@@H](C)NC[C@@H]1C do in these assays?
F508del corr: 0.5; HIV Env fusion: -3.1[16.7 µM]; E-sel inducer: -0.2

Results for Cn1cnc(S(=O)(=O)N2C[C@H](O)COC[C@H]3O[C@H](CC(=O)NCc4cc(F)cc(F)c4)CC[C@@H]32)c1 ?
F508del corr: 1.1; S100A4 MyoIIA: -12.1; FGF22 binding: -0.1; E-sel inducer: -0.1

Results for C[C@@H]1CN([C@H](C)CO)C(=O)Cc2cc(NC(=O)CCC(F)(F)F)ccc2O[C@H]1CN(C)CC1CCCCC1 ?
F508del corr: -1.6; S100A4 MyoIIA: -4.3; FGF22 binding: 0.6; E-sel inducer: -0.4

What do the screens show for `COc1cccc(S(=O)(=O)N2CCC3(CC2)CN(C(=O)Nc2ccc(F)cc2)[C@@H](CO)c2[nH]c4cc(OC)ccc4c23)c1`?
F508del corr: 1.5; S100A4 MyoIIA: 2.0; FGF22 binding: 0.1; HIV Env fusion: 50.0[16.7 µM]; E-sel inducer: -0.5

How did CN(C)C(=O)C[C@H]1C[C@@H]2c3cc(NC(=O)NC4CCCCC4)ccc3O[C@@H]2[C@H](CO)O1 do in these assays?
F508del corr: -1.6; S100A4 MyoIIA: 2.3; FGF22 binding: 0.0; HIV Env fusion: 75.4*[16.7 µM]; E-sel inducer: 0.2

What do the screens show for `O=C(O)c1ccc(N/N=C/c2ccc3c(c2)OCO3)cc1`?
F508del corr: -1.3; S100A4 MyoIIA: -4.7; FGF22 binding: 0.1; HIV Env fusion: 70.1*

How did S=c1cnc2ccccc2[nH]1 do in these assays?
F508del corr: 4.7; S100A4 MyoIIA: -9.1; FGF22 binding: 43.2*; HIV Env fusion: -17.3

Results for O=C(CNC(=O)c1ccccc1)OCc1nc2ccccc2s1 ?
F508del corr: 0.3; S100A4 MyoIIA: 18.1; FGF22 binding: 43.3*; HIV Env fusion: -363.1

Results for COc1ccc(CN(C)C[C@@H]2OCCCC[C@H](C)Oc3ccc(NC(=O)Nc4ccc(C(F)(F)F)cc4)cc3C(=O)N([C@@H](C)CO)C[C@@H]2C)cc1 ?
F508del corr: 7.8; S100A4 MyoIIA: 6.8; FGF22 binding: -1.3; HIV Env fusion: 75.5*[16.7 µM]

How did COc1ccc(N=C2NC(=O)/C(=C/c3ccc(O)c(OC)c3)S2)cc1 do in these assays?
S100A4 MyoIIA: 0.8; FGF22 binding: 0.9; HIV Env fusion: -35.9; E-sel inducer: -1.0

Results for CCCn1c(O)c(C=Nc2ccccc2)sc1=S ?
F508del corr: -2.9; S100A4 MyoIIA: 2.8; FGF22 binding: 0.2; HIV Env fusion: -27.5; E-sel inducer: -1.9

Results for CN(C)C(=O)C[C@@H]1CC[C@H]2[C@@H](COC[C@@H](O)CN2C(=O)C2CCCC2)O1 ?
F508del corr: 0.2; FGF22 binding: 0.0; HIV Env fusion: -4.8[16.7 µM]; E-sel inducer: 0.2

What do the screens show for `O=C(Nc1nc(-c2ccccn2)cs1)c1ccc(F)c(S(=O)(=O)N2CCOCC2)c1`?
F508del corr: 22.5*; S100A4 MyoIIA: -1.5; FGF22 binding: 0.0; HIV Env fusion: 41.8

What do the screens show for `CC(C)Nc1ccc(Nc2ccnc3cc4ccccc4cc23)cc1`?
F508del corr: 27.1*; S100A4 MyoIIA: 0.2; FGF22 binding: -1.0; HIV Env fusion: -82.7

Results for O=S(=O)(Cc1ccccc1)NCC[C@@H]1CC[C@H](NS(=O)(=O)c2ccc(F)cc2)[C@H](CO)O1 ?
F508del corr: -2.6; E-sel inducer: -0.4

What do the screens show for `CO[C@@H]1CN(C)C(=O)c2ccc(NC(=O)C3CC3)cc2OC[C@@H](C)N(C(=O)c2ccccc2F)C[C@H]1C`?
F508del corr: 3.6; S100A4 MyoIIA: -20.4; FGF22 binding: 0.0; HIV Env fusion: 6.0[16.7 µM]; E-sel inducer: 0.1

Results for C[C@H]1CCCCO[C@H](CN(C)S(=O)(=O)c2cn(C)cn2)[C@@H](C)CN([C@@H](C)CO)C(=O)c2cc(N(C)C)ccc2O1 ?
F508del corr: 1.4; HIV Env fusion: -15.2[16.7 µM]; E-sel inducer: 0.3

What do the screens show for `CCN(C[C@H]1N[C@@](C)(C(=O)OC)[C@H]2C(=O)N(Cc3ccccc3)C(=O)[C@@H]12)C(=O)Nc1ccc(C)cc1`?
F508del corr: 3.8; S100A4 MyoIIA: -0.9; FGF22 binding: -0.3; HIV Env fusion: 78.6*; E-sel inducer: 0.4

What do the screens show for `CCCNC(=O)N1C[C@H](C)[C@H](OC)CN(C)C(=O)c2cc(NC(=O)CCC)ccc2OC[C@@H]1C`?
F508del corr: 0.1; HIV Env fusion: 6.5[16.7 µM]; E-sel inducer: 0.0

Results for COc1ccc(OC)c2nc3c(C(=O)NCCN(C)C)cccc3nc12 ?
F508del corr: 7.3; S100A4 MyoIIA: -0.9; FGF22 binding: -0.2; HIV Env fusion: 27.4; E-sel inducer: 3.8

What do the screens show for `O=C(Nc1ccc(Br)cn1)c1cccc(S(=O)(=O)N2CCCC2)c1`?
F508del corr: 0.6; S100A4 MyoIIA: -2.1; HIV Env fusion: 56.5*; E-sel inducer: -0.1
